Published values collected from several papers.
BRD9: Bromodomain-containing protein 9 (BRD9, Homo sapiens, UniProt Q9H8M2)
CNR2: Cannabinoid receptor 2 (CNR2, Homo sapiens, UniProt P34972)
PKMYT1: Membrane-associated tyrosine- and threonine-specific cdc2-inhibitory kinase (PKMYT1, Homo sapiens, UniProt Q99640)

The inhibition of `Cc1cc(O)c(-c2ccc([C@@H](C)CN(C)C)cc2)c2c1[nH]c(=O)c1sccc12` is reported as 18.9% (STE20-related kinase adapter protein beta (Homo sapiens, UniProt Q9C0K7); enzyme activity, inhibitor; 0.1 µM, lysate).
`COc1cc(C(C)O)c(OC)cc1-c1cc(C(C)=O)n2ccccc12` (stereo not drawn) has a ΔTm of 9.9 °C (BRD9; thermal stability, DSF; 200 µM).
`Cc1cc(F)cc2c(CCC(=O)N[C@@H]3C(=O)NC[C@H]3O)c(-c3ccc(F)cc3)[nH]c12` gave an inhibition of -2% (Beta-2 adrenergic receptor (ADRB2, Homo sapiens, UniProt P07550); cell-free assay; 10 µM).
The inhibition of `CN(C)CCOC(=O)COc1ccc(Cl)cc1` is reported as -3.85% (CNR2; ligand displacement, radioligand; 1 µM, cell membranes).
For `CCN1/C(=C/C(C)=O)Sc2ccc(F)cc21`, the inhibition was 16.8% (CNR2; ligand displacement, radioligand; 10 µM).
With `COc1cc(-c2cc(C(C)=O)n3ccccc23)cc(OC)c1CN1CC(O)C1` the ΔTm was 14.8 °C (BRD9; thermal stability, DSF; 200 µM).
The inhibition of `NC/C(=C\F)COc1cccc(Cn2c(=S)[nH]c(=O)c3[nH]cnc32)c1` is reported as under 50% (Ileal sodium/bile acid cotransporter (SLC10A2, Homo sapiens, UniProt Q12908); transporter uptake, inhibitor; 30 µM).
`CC(=O)c1cc(-c2cccc(C(F)(F)F)c2)c2ccccn12` gave a ΔTm of 3 °C (BRD9; thermal stability, DSF; 200 µM).
`CC(=O)ON=C1C=CC(=C(C#N)c2ccccc2)C=C1` gave an activity vs control of 76% (Serine/threonine-protein kinase haspin (HASPIN, Homo sapiens, UniProt Q8TF76); enzyme activity, inhibitor, ADP detection; 2 µM).
The remaining binding of `CCCCC(=O)Nc1ccc(-c2ccc3ncn(CCC)c(=O)c3c2)cn1` is reported as 86% (PKMYT1; binding, competition with immobilised ligand; 0.5 µM).
`COc1ccc2oc(-c3ccc4nc(N)oc4c3)c/c(=N\c3ccccc3NC(=O)CCN)c2c1` has a remaining binding of 109% (Activin receptor type-2A (ACVR2A, Homo sapiens, UniProt P27037); binding, competition with immobilised ligand; 1 µM).
The ΔTm of `COc1cc(-c2cc(C(C)=O)n3ccccc23)c(OC)cc1C=O` is reported as 8.3 °C (BRD9; thermal stability, DSF; 200 µM).
For `C1=C/COCc2cc(ccc2OCCN2CCCC2)Nc2nccc(n2)-c2cccc(c2)COC/1`, the remaining binding was 5.9% (Cyclin-dependent kinase-like 3 (CDKL3, Homo sapiens, UniProt Q8IVW4); binding; 0.1 µM).
With `COc1cc(C(C)(C)O)c(OC)cc1-c1cc(C(C)=O)n2ccccc12` the ΔTm was 10.5 °C (BRD9; thermal stability, DSF; 200 µM).
`Cc1ncc(-c2cc3cc(-c4c(C)ccc(O)c4C)cnc3[nH]2)cn1` gave an inhibition of 97.2% (PKMYT1; cell-free assay, TR-FRET; 0.1235 µM).
